Here are results for 8 molecules from PubChem BioAssay AID504543 (Southern Research Specialized Biocontainment Screening …, 2011).

Experiment [1] is described as follows: protection of UTI89 from K1F lysis – strain UTI89, C7 control, set 2, capsule biogenesis inhibitor project, dose response (AID 504543). The conditions noted are these: E. coli UTI89 K1F phage lysis inhibition, OD600 3 h; at 300 µM (top of the series). In a few lines:
(§1)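 Assay system – E. coli UTI89 (K1) and kpsM mutant · Probe or stimulus – K1F bacteriophage, added after compound pre-incubation · Times – 1.25 h compound pre-incubation at 37 °C, 3 h phage exposure · Technique – absorbance at 600 nm (OD600) · Control set – kpsM mutant, 1% DMSO wells · Repeats – four replicate wells per compound concentration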

The test system of experiment [2] is E. coli UTI89 K1F phage lysis inhibition, OD600 3 h. Described as above. The conditions noted are these: for CC50: measured here: cytotoxicity. In a few lines: as §1

Active and inactive are the calls of the source.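 The calls were made as follows: active = phage lysis blocked by at least 50% at any tested concentration; inactive = the rest.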

In general, CC50 refers to the concentration that lowers cell viability or growth by half. Low readings indicate greater toxicity to the cells, high ones lower toxicity to the cells. As to `O=C(Nc1cccc(C2=NCCN2)c1)Nc1cccc(C2=NCCN2)c1`, the inhibition of phage lysis in experiment [1] was 14.2% (inactive). This molecule also displayed a CC50 in experiment [2] of 69.1 µM.
The matching figures for `CCN(CC)c1ccc2c(-c3ccc(S(=O)(=O)O)cc3S(=O)(=O)O)c3ccc(=[N+](CC)CC)cc-3oc2c1`: -8.77% (inactive) and less than 2.35 µM.
For `COc1ccc(-c2cc(C(=O)O)c3ccccc3n2)cc1`, in that order: 1.1% (inactive) and 112 µM.
A word on the IC50: it is the point on the concentration scale where inhibition reaches its midpoint. For the molecule `N=C(N)SCCc1cccc(CCSC(=N)N)c1`, in experiment [2], the IC50 was 135 µM and the CC50 worked out at 181 µM.
Consider `NC(N)=N/N=C/c1ccc(OCc2ccccc2)cc1`, for which the inhibition of phage lysis in experiment [1] was -28.3% (inactive). In experiment [2], this molecule displayed a CC50 of 9.38 µM.
The matching figures for `COc1cc(/C=N/N=C(N)N)ccc1OCc1ccccc1Cl`: -29.8% (inactive) and 11.4 µM.
For `Cc1cccc(-c2cc(C(=O)O)c3ccccc3n2)c1`, in that order: -1.53% (inactive) and 138 µM.
On to `O=C1c2c(O)ccc(O)c2C(=O)c2c(NCCNCCO)ccc(NCCNCCO)c21`, for which, in experiment [2], the IC50 was 201 µM and the CC50 was greater than 300 µM.
